Assay results collected from several papers.
Compare with care: the assays were run in different laboratories.
Target: Myosin light chain kinase, smooth muscle (MYLK, Homo sapiens, UniProt Q15746)

Structure (SMILES) | read-out | method | concentration | remaining binding
C[C@@H](c1ccc(-n2cnc3c(N)ncnc32)cc1)N1CCc2nn(C)c(Cc3ccccc3)c2C1=O | binding | competition with immobilised ligand | 0.1 µM | 94%
Nc1ncc2c(n1)-c1c([nH]c3ccc(C#CC4CC4)cc13)CCCC2 | binding | competition with immobilised ligand | 1 µM | 92%
O=C(NCc1ncc(C(F)(F)F)cc1Cl)c1ccc2c(c1)C1(CCS(=O)(=O)CC1)[C@H](C1CC1)N2S(=O)(=O)c1ccc(F)cc1 | cell-free assay | competition with immobilised ligand | 1 µM | 77%
Cc1cnc(Nc2ccc(C(=O)N3CCC(N4CCCC4)CC3)cc2)nc1-c1cc2ccccc2s1 | binding | competition with immobilised ligand | 1 µM | 15%
COc1cnc(Nc2cccc(S(N)(=O)=O)c2)nc1N1CCN(c2ccccc2)CC1 | binding | competition with immobilised ligand | 1 µM | 70%
c1cncc(-c2cccc(Nc3nccc(NC4CCCCC4)n3)c2)c1 | binding | competition with immobilised ligand | 10 µM | 62%
O=C(NCCCN1CCOCC1)c1ccc(Nc2ncc(Cl)c(-c3ccc(Cl)s3)n2)cc1 | binding | competition with immobilised ligand | 1 µM | 89%
Cc1cc(C)c(-n2ccn3nc(-c4cccnc4)cc23)cc1NC(=O)c1cc(C#N)cc(S(F)(F)(F)(F)F)c1 | cell-free assay | competition with immobilised ligand | 0.1 µM | 57.7%
CN(c1nccc(-c2cnn3ncccc23)n1)C1CC1 | binding |  | 1 µM | 100%
COc1cccc(CNC(=O)c2nc3scc(COCc4ccc(C(=O)O)cc4)c3c(=O)[nH]2)c1 | cell-free assay | competition with immobilised ligand | 1 µM | 100%
N[C@H]1CCN(c2nccc(-c3cnn4ncccc34)n2)C1 | binding |  | 1 µM | 81%
O=C(NCC1CCOCC1)c1n[nH]cc1NC(=O)c1c(F)cccc1F | binding | competition with immobilised ligand | 1 µM | 70%
CN(C)c1nccc(-c2cnc3ncccn23)n1 | binding |  | 1 µM | 94%
C[C@@H]1CN(c2cc(-c3nn(C)c4ccc(OC5(C)CC5)cc34)ncn2)C[C@H](C)O1 | cell-free assay | competition with immobilised ligand | 1 µM | 64%
F[C@@H]1CCN(c2nccc(-c3cnn4ncccc34)n2)C1 | binding |  | 1 µM | 72%
FC(F)(F)c1ccc2c(c1)nc(-c1cccnc1)n2C1CC1 | cell-free assay | competition with immobilised ligand | 1 µM | 100%
CN(CCCC(F)(F)F)c1nccc(-c2cnn3ncccc23)n1 | binding |  | 1 µM | 100%
O=C(c1ccc(Nc2ncc(Cl)c(-c3cc4ccccc4s3)n2)cc1)N1CCC(N2CCCC2)CC1 | binding | competition with immobilised ligand | 1 µM | 54%
CCCCN(CCCC)C(=O)CN1C[C@H](c2cc(OC)c3c(c2)OCO3)[C@@H](C(=O)O)[C@@H]1CC(C)(C)CCC | cell-free assay | competition with immobilised ligand | 1 µM | 100%
CC1CCCN1c1nccc(-c2cnn3ncccc23)n1 (centres unmarked) | binding |  | 1 µM | 97%
